Measurements published in ChEMBL document CHEMBL4477187, “Macrolides from a Marine-Derived Fungus, Penicillium meleagrinum var. viridiflavum, Showing Synergistic Effects with Fluconazole against Azole-Resistant Candida albicans” (2016).
Values after ≈ are worked out from the molar mass of the structure shown.

How the values were obtained:
Assay type in all cases: functional
[1] = tested on: Candida albicans; assay: Antifungal activity against fluconazole/itraconazole/voriconazole-resistant Candida albicans clinical isolate J2-36 incubated for 48 hrs by microdilution assay; conditions: isolate J2-36, 48 h
In short: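 Clinical isolate grown 48 h at 37 °C with test compound alone, tested up to […] μg/mL. MIC read as lowest concentration giving ≥90% growth reduction versus drug-free control.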

[2] = tested on: Candida albicans; assay: Antifungal activity against fluconazole/itraconazole/voriconazole-resistant Candida albicans clinical isolate J2-36 incubated for 48 hrs in presence of fluconazole by checkerboard microdilution assay; conditions: isolate J2-36, 48 h
In short: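 Test compound combined with fluconazole against the clinical isolate, 48 h at 37 °C. Combination MIC taken as lowest concentration giving ≥90% growth reduction versus drug-free control.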

[3] = tested on: Candida albicans; assay: Antifungal activity against fluconazole/itraconazole/voriconazole-resistant Candida albicans clinical isolate J2-36 assessed as fractional inhibitory concentration in presence of fluconazole incubated for 48 hrs by checkerboard microdilution assay
In short: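 FICA per test compound = MIC in combination with fluconazole / MIC alone. Clinical isolate incubated 48 h at 37 °C. Each MIC = lowest concentration giving ≥90% growth reduction versus drug-free control.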

SMILES	MIC [1] [µg/mL]	MIC [2] [µg/mL]	Ratio [3]
C[C@@H]1CCCCC(=O)N(C)[C@@H](Cc2ccc(OCCO)cc2)C(=O)O[C@H](C[C@H](C)O)CC1	8 (≈ 17.8 µM)	0.031	0.0039
CCC[C@H](O)C[C@@H]1CC[C@H](C)CCCCC(=O)N(C)[C@@H](Cc2ccc(OCCO)cc2)C(=O)O1	1 (≈ 2.09 µM)	0.0078	0.0078
CCCCCCC[C@@H]1CC[C@H](C)CCCCC(=O)N(C)[C@@H](Cc2ccc(OCCO)cc2)C(=O)O1	> 32	0.5	<0.016
OC(Cn1cncn1)(Cn1cncn1)c1ccc(F)cc1F [FLUCONAZOLE]	> 64	–	–
CCC[C@@H]1CC[C@H](C)CCCCC(=O)N(C)[C@@H](Cc2ccc(OCCO)cc2)C(=O)O1	16 (≈ 36.9 µM)	0.125	0.0078
CCCCC[C@@H]1CC[C@H](C)CCCCC(=O)N(C)[C@@H](Cc2ccc(OCC=C(C)C)cc2)C(=O)O1	> 32	1	<0.031
CCC[C@H](O)C[C@@H]1CC[C@H](C)CCCCC(=O)N(C)[C@@H](Cc2ccc(OCC(O)C(C)(C)O)cc2)C(=O)O1 (some centres not stated)	> 32	0.5	<0.016
CCCCC[C@@H]1CC[C@H](C)CCCCC(=O)N(C)[C@@H](Cc2ccc(OCCO)cc2)C(=O)O1	2 (≈ 4.33 µM)	0.0016	0.00078
